In publication PMC8792325 (Bioorganic & medicinal chemistry letters, 2021):

Experiments:
[1] = test system: HBV replication in HepDES19 cells; assay: Mapping of the HBV replication step inhibited, in HepDES19 cells; assay type: cell-based, Hepatitis B virus; details: HepDES19, 6 days, ETV 1 μM, Bay 41–4109 2 μM; for encapsidated pgRNA / capsids: ENAN-34017 5 μM, 61 5 μM; for encapsidated pgRNA: Northern blot; for capsids: particle gel assay; for intracellular core protein level: Western blot
Summary of the method: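 HepDES19 cells were kept with tetracycline to block pgRNA transcription (negative control) or without it to induce pgRNA and HBV DNA replication. From 24 h after tet removal, cells got DMSO, test compound (5 μM) or a type II CpAM reference (5 μM) for 6 days. Intracellular core protein was detected by Western blot with an antibody to Cp C-terminal 14 residues; β-actin was the loading control.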

HBV replication [2] = assay: Anti-HBV activity, dot blot hybridization assay in AML12HBV10 cells; assay type: cell-based, Hepatitis B virus
[3] = Metabolic stability in mouse liver microsomes; assay type: in vitro ADME; details: Half-life T1/2, mouse liver microsomes
HBV replication [4] = details: immortalized mouse hepatocyte line AML12HBV10; cited from earlier work
HBV replication [5] = details: human hepatoma cell line HepDES19; cited from earlier work
[6] = test system: CYP enzymes (one unnamed isoform of a panel of 9); assay: in vitro; assay type: in vitro ADME
CYP enzymes = assay: in vitro; assay type: in vitro ADME; details: human, 10 μM
[7] = Mouse PK study, IV and PO; design: species or system mice; details: in vivo, 3 mg/kg

COC(=O)C1=C(C)NC(c2ncc(F)cc2F)=N[C@H]1c1ccc(F)cc1Cl [Bay 41–4109]
encapsidated pgRNA [1]: prevented
capsids [1]: completely abolished capsid formation
intracellular core protein level [1]: induced the degradation of core protein

C=C1[C@H](CO)[C@@H](O)C[C@@H]1n1cnc2c(=O)[nH]c(N)nc21.O [Entecavir]
encapsidated pgRNA [1]: accumulation of encapsidated pgRNA
capsids [1]: did not alter
intracellular core protein level [1]: did not alter

O=C(Nc1cc(F)c(F)c(F)c1)c1cccc2c1OCCO2 [Compound 29]
anti-HBV activity (in words) (HBV replication [2]): submicromolar

O=C(Nc1ccc(F)c(Cl)c1)c1cccc2c1OCCC2 [Compound 33]
activity loss compared to 10 (HBV replication [2]): about 4 fold

C[C@@H](NS(=O)(=O)c1ccc(F)c(C(=O)Nc2ccc(F)c(F)c2)c1)C1CC1 [ENAN-34017]
encapsidated pgRNA [1]: reduced the amounts of encapsidated pgRNA
capsids [1]: induced the accumulation of capsids with faster electrophoresis mobility

O=C1CCN(C(=O)Nc2cccc(Cl)c2)[C@@H]2CCCC[C@H]12 [Compound 74]
anti-HBV activity (in words) (HBV replication [2]): submicromolar

O=C(NC1CC(F)(F)C1)c1cccc2c1OCCO2 [Compound 21]
anti-HBV activity (in words) (HBV replication [2]): lost activity

O=C(Nc1ccc(F)c(Cl)c1)c1cccc2nccnc12 [Compound 34]
activity loss compared to 10 (HBV replication [2]): > 10 fold

O=C(Nc1ccc(F)c(Cl)c1)c1cccc2c1OCCO2 [Compound 10]
half-life [3]: < 10 min
EC50 in AML12HBV10 (HBV replication [4]): sub-micromolar
EC50 in HepDES19 (HBV replication [5]): sub-micromolar

O=C(Nc1ccc(O)c(Cl)c1)c1cccc2c1OCCO2 [Compound 20]
anti-HBV activity (in words) (HBV replication [2]): not active

O=C1CCN(C(=O)Nc2ccc(F)c(C(F)F)c2)[C@@H]2CCCC[C@H]12 [Compound 71]
anti-HBV activity (in words) (HBV replication [2]): submicromolar

O=C1CCN(C(=O)Nc2ccc(F)c(Cl)c2)C2CCCCC12 (stereo not drawn) [Compound 61, cis-N-(3-chloro-4-fluorophenyl)-4-oxooctahydroquinoline-1(2H)-carboxamide]
IC50 [6]: < 10 µM
CYP (#/9 of isoforms, > 50% of inhibition at 10 μM) (CYP enzymes): 1
clearance [7]: 25.5 mL/min/kg
encapsidated pgRNA [1]: reduced the amounts of encapsidated pgRNA
capsids [1]: induced the accumulation of capsids with faster electrophoresis mobility

O=C(Nc1ccc(N2CCOCC2)c(Cl)c1)c1cccc2c1OCCO2 [Compound 17]
anti-HBV activity (in words) (HBV replication [2]): loss of anti-HBV activity

Cc1cc(NC(=O)N2CCC(=O)[C@H]3CCCC[C@H]32)ccc1F [Compound 70]
anti-HBV activity (in words) (HBV replication [2]): submicromolar

O=C(Nc1ccc(F)c(Cl)c1)c1cccc2c1OC(F)(F)O2 [Compound 37]
potency increase compared to 10 (HBV replication [2]): 2 fold
